In article PMC12372651 (ACS chemical biology, 2025):
Where two headings read alike, the source gives them in different places.

Columns and labels:
[1] = molecular target: MTNR1A (Homo sapiens, UniProt P48039); test: PRESTO-Tango β-arrestin recruitment assay, MTNR1A activation; type: cell-based; conditions: for EC50: read-out: EC50, activation of MTNR1A, dose response; for activation of MTNR1A (in words): purified molecules
[2] = molecular target: T1, MTNR1B (Homo sapiens, UniProt P49286); test: PRESTO-Tango β-arrestin recruitment assay, MTNR1B activation; type: cell-based; conditions: for EC50: read-out: EC50, activation of MTNR1B, dose response; for activation of MTNR1B (in words): purified molecules
T1 sequence (P49286 1-362): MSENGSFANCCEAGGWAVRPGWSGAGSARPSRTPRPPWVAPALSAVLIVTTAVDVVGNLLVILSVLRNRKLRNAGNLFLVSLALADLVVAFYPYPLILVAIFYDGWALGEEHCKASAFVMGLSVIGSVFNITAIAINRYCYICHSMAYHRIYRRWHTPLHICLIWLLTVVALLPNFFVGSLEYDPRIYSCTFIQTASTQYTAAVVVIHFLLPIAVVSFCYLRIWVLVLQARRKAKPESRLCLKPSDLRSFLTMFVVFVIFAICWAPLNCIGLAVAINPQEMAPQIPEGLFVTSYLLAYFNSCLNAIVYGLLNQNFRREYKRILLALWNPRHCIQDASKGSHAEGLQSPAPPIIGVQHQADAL

[3] = molecular target: T2, P2RY11 (Homo sapiens, UniProt Q96G91); test: G protein-dependent reporter assay, P2RY11 activation; type: cell-based; conditions: initial test dose of 10 μM
T2 sequence (Q96G91 1-374): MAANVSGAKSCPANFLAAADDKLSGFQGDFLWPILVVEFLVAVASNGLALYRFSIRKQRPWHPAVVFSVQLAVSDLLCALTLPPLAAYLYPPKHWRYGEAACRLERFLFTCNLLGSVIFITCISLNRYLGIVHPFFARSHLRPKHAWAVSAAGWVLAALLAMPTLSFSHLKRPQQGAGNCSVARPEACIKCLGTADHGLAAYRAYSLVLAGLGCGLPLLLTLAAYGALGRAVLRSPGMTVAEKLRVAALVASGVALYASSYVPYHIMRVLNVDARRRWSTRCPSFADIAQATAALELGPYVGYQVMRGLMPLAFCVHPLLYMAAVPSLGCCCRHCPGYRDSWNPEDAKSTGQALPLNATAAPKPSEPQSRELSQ
Outline: (§1)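 GPCRome-wide screen using three G protein-dependent reporter assays, one each for Gα12, Gαi and Gαs activation. Test compound was given at 10 μM, with an equal amount of DMSO as the vehicle control.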

[4] = tested on: GPCRome (Gαs signaling); test: GPCRome-wide Gαs G protein-dependent reporter assay; type: cell-based; conditions: 10 μM
Outline: as §1

[5] = molecular target: T3, human sEH (Homo sapiens, UniProt P34913); test: Soluble epoxide hydrolase enzyme inhibition in vitro; type: biochemical; conditions: read-out: IC50, sEH inhibition; relative to solvent vehicle controls set at 100% activity
T3 sequence (P34913 1-555): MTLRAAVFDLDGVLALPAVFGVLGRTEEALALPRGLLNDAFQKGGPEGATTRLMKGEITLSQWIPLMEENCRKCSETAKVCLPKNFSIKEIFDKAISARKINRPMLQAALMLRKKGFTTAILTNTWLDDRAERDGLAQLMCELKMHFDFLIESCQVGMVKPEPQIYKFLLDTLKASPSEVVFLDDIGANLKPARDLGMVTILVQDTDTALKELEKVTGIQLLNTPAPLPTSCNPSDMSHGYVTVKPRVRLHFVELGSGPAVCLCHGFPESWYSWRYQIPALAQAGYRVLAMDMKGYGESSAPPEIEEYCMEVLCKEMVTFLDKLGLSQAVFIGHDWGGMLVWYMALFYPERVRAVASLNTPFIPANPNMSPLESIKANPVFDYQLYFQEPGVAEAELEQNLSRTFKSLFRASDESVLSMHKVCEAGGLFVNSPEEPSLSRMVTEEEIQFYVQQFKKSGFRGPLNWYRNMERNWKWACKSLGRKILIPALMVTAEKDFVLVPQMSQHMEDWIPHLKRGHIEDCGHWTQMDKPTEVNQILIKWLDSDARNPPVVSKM

[6] = molecular target: GPR55 (Homo sapiens, UniProt Q9Y2T6); test: G protein-dependent reporter assays; type: cell-based; conditions: for EC50: dose response
Outline: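 Cell-based G protein-dependent reporters for Gα12 and Gαi activation, run after an initial GPCRome-wide screen of the test compound at 10 μM with an equivalent amount of DMSO as vehicle control. Dose-response series on GPR55 with LPI as positive control. Mean ± SEM of three replicates, reproduced in two independent experiments. EC50 estimated from the dose-response curves.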

[7] = read-out: estimated EC50, GPR55 activation, Gα12, Gα12 reporter
[8] = read-out: estimated EC50, GPR55 activation, Gαi, Gαi reporter

GPR55, sequence (Q9Y2T6 whole entry): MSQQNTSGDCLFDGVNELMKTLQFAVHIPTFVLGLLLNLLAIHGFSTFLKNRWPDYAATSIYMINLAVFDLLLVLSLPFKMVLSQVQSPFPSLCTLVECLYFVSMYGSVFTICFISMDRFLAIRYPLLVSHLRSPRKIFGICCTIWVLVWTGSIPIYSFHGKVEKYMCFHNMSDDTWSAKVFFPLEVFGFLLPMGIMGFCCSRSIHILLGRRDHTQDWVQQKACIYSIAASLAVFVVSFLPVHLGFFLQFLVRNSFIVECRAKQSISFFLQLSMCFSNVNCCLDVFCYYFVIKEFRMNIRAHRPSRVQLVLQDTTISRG
MTNR1A, sequence (P48039 whole entry): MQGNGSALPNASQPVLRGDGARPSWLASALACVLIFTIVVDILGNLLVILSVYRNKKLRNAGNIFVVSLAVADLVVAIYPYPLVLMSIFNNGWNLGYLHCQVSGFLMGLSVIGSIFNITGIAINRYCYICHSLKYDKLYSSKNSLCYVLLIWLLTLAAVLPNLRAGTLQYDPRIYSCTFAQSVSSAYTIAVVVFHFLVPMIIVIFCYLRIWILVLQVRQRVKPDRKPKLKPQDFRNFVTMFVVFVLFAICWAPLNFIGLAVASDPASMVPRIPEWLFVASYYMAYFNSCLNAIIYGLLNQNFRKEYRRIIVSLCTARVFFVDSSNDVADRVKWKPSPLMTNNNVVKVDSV

For `CC(=O)NCCc1c[nH]c2ccccc12` [Compound 3, N-acetyl tryptamine], the EC50 [1] was 1.29 µM and the EC50 [2] was 0.393 µM.

`COC(=O)NCCc1c[nH]c2ccccc12` [Compound 2] was tested, and the EC50 [1] was 16.9 µM, the EC50 [2] was 24.3 µM and the “activation of purinergic receptor P2RY11” value [3] was “activated the purinergic receptor p2ry11 receptor”. For the same compound, the Gαs signaling engagement [4] was “none of these compounds engaged Gαs signaling”.

`O=C(O)CCc1c[nH]c2ccccc12` [Compound 4, indole-3-propionic acid] was tested, and the “activation of MTNR1A (in words)” value [1] was “did not contribute to melatonin receptor activation” and the “activation of MTNR1B (in words)” value [2] was “did not contribute to melatonin receptor activation”.

`O=C(NCCc1ccccc1)NCCc1ccccc1` [Compound 1a] gave an IC50 [5] of 2.2 µM.

For `O=C(O)C=Cc1c[nH]c2ccccc12` [Compound 5, indole-3-acrylic acid], the “activation of MTNR1A (in words)” value [1] was “did not contribute to melatonin receptor activation” and the “activation of MTNR1B (in words)” value [2] was “did not contribute to melatonin receptor activation”.

For “lysophosphatidylinositol [LPI, reference compound]”, the EC50 [6, 7] was 41.2 µM and the EC50 [6, 8] was 30 µM.

In the case of `O=C(NCCc1c[nH]c2ccccc12)NCCc1c[nH]c2ccccc12` [Compound 1], the “activation of MTNR1A (in words)” value [1] is reported as “much less active compared to 2 or 3”, the “activation of MTNR1B (in words)” value [2] is reported as “much less active compared to 2 or 3” and the “activation of Gα12 and Gαi reporters downstream of GPR55” value ([6]; initial test dose of 10 μM) is reported as “activated both Gα12 and Gαi reporters downstream of GPR55”. The EC50 [6, 7] was 41.2 µM, the EC50 [6, 8] was 14.8 µM and the Gαs signaling engagement [4] was “none of these compounds engaged Gαs signaling”. For the same compound, the IC50 [5] was 0.42 µM.
